Here are results for three compounds from ChEMBL document CHEMBL2331435, “Structure-activity relationship study of vitamin k derivatives yields highly potent neuroprotective agents” (J Med Chem, 2013).

Data set [1] has as its system HT-22. Briefly: Neuroprotective activity in mouse HT22 cells assessed as prevention from tBuOOH-induced oxidative cell death after 3 hrs by MTS assay. It counts as functional, cell-based. Put shortly: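 HT22 cells were seeded at 5.0 × 10^3 per well and cultured overnight, then exposed to 50 μM t-BuOOH (final) plus compound for 3 h. Medium was removed, cells were washed with HBSS and returned to normal medium. MTS was added 24 h after initial treatment, absorbance was read at 490 nm after 2 h, and viability was expressed as percent of untreated cells.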
A general note: Tetrazolium assays rely on reduction of a dye to a coloured formazan, in cell work by metabolically active cells.

Data set [2] concerns Radical scavenging activity. Briefly: Antioxidant activity assessed as DPPH free radical scavenging activity at 20 uM. It counts as functional. Put shortly:
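Test agents at 20 μM final, added to 100 μM DPPH in methanol; absorbance at 517 nm monitored immediately for 10 min. Trolox and ascorbic acid served as positive controls, and the rate of absorbance loss was taken as antioxidant potency.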
For orientation: DPPH is a stable violet radical that fades when it is reduced.

The test system of data set [3] is HT-22. Briefly: Antioxidant activity in mouse HT22 cells assessed as prevention of glutamate-induced GSH depletion at 25 uM. It counts as functional, cell-based. In short, it runs like this: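 HT22 cells were exposed to 10 mM glutamate plus compound (DMSO stock) for 8 h. Total glutathione (reduced plus oxidized) in the supernatant of the cell homogenate was measured with a glutathione reductase enzymatic recycling kit. GSH reacts with DTNB to give TNB, read at 405 nm.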

In data set [4] the test system is Mus musculus. The data set is described as follows: Toxicity in BALB/cByJ mouse assessed as outward signs of distress at 50 mg/kg, ip daily for 3 weeks measured 2 hrs after final injection. Particulars: in vivo. It counts as organism-based. Also on record: dose 50 mg/kg, route intraperitoneal.
Data set [5] deals with HT-22. The data set is described as follows: Antioxidant activity in mouse HT22 cells assessed as reduction in glutamate-induced upregulation of HO1 gene expression at 250 nM after 16 hrs by qRT-PCR analysis relative to untreated control. It counts as functional, cell-based. Put shortly:
(§1)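 HT22 cells were seeded at 3.0 × 10^5 per well and cultured overnight, then treated with or without 10 mM glutamate plus compound (DMSO stock) for 16 h. Cells were trypsinized and washed in cold Ca/Mg-free HBSS. HO-1 and NQO-1 mRNA were measured by qRT-PCR with β2-microglobulin as reference gene, and fold change was calculated by the Livak method.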
Background: In qPCR the cycle at which signal appears reflects the starting amount.

For data set [6], the system named is HT-22. Briefly: Antioxidant activity in mouse HT22 cells assessed as reduction in glutamate-induced upregulation of HO1 gene expression at 250 nM after 16 hrs by qRT-PCR analysis relative to glutamate-treated control. It counts as functional, cell-based. In short, it runs like this:
as §1

Data set [7] relates to HT-22. Briefly: Neuroprotective activity in mouse HT22 cells assessed as reduction of glutamate-induced mitochondrial superoxide generation at 250 nM after 8 hrs by MitoSOX RED staining-based fluorescence microscopic analysis. The class given is functional, cell-based. In short, it runs like this: (§2)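 HT22 cells were given 10 mM glutamate plus compound for 8 h, then co-stained with MitoSOX Red (5 μM final) and Mitotracker Deep Red (10 nM final) for 20 min. Cells were washed twice with HBSS and imaged live by fluorescence microscopy in HBSS.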

In data set [8] the test system is Mus musculus. Briefly: Toxicity in BALB/cByJ mouse assessed as biochemical parameters at 50 mg/kg, ip daily for 3 weeks measured 2 hrs after final injection. The class given is organism-based. Also on record: dose 50 mg/kg, route intraperitoneal. Particulars: in vivo.
Data set [9] has as its system HT-22. Briefly: Antioxidant activity in mouse HT22 cells assessed as upregulation of NQO1 gene expression at 250 nM after 16 hrs by qRT-PCR analysis in the absence of glutamate. The class given is functional, cell-based. In short, it runs like this:
as §1

The subject of data set [10] is Mus musculus. The data set is described as follows: Toxicity in BALB/cByJ mouse assessed as outward signs of pain at 50 mg/kg, ip daily for 3 weeks measured 2 hrs after final injection. The class given is organism-based. The arrangement: dose 50 mg/kg, route intraperitoneal. Particulars: in vivo.
The nature of data set [11]: Neurotoxicity in mouse HT22 cells assessed as cell viability after 24 hrs by MTS assay. It counts as toxicity, cell-based, HT-22. The settings on record: read-out: TC50. In short, it runs like this: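 HT22 cells were seeded at 5.0 × 10^3 per well, cultured overnight, and treated with a range of compound concentrations without glutamate for 24 h. MTS was added for 2 h and absorbance read at 490 nm. Viability was expressed as percent of untreated cells, and TC50 was fit from titration curves (7- or 12-point, n = 3–4).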

In data set [12] the target is T1, Serine/threonine-protein phosphatase PGAM5, mitochondrial (Mus musculus) (UniProt Q8BX10).
T1 sequence (whole entry): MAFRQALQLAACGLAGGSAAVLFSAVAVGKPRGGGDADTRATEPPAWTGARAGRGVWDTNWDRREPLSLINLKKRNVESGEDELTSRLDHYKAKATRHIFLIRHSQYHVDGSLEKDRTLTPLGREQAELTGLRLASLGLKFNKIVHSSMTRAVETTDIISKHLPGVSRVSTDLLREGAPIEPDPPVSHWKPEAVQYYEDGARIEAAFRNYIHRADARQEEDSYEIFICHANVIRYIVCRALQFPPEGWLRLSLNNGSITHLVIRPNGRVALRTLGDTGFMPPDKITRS
Briefly: Inhibition of glutamate-induced increase in lower band of PGAM5 in mouse HT22 cells at 125 nM after 16 hrs by Western blotting analysis. It counts as cell-based. The settings on record: HT-22. In short, it runs like this:
(§3)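 HT22 cells were treated with 10 mM glutamate plus compound for 16 h, harvested, and lysed in low-salt buffer (50 mM Tris-HCl pH 7.4, 150 mM NaCl, 10% glycerol, Triton X-100, protease/phosphatase inhibitors) for 30 min with a brief sonication. Lysates were run on 4–12% gels and immunoblotted for phospho-Drp1 Ser637, total Drp1, PGAM5, actin and α-tubulin, then analyzed by densitometry.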

Data set [13] deals with HT-22. The data set is described as follows: Neuroprotective activity in mouse HT22 cells assessed as prevention from glutamate-induced oxidative cell death by MTS assay. It counts as functional. Put shortly:
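HT22 cells grown in high-glucose DMEM with 10% FBS and antibiotic-antimycotic at 37°C, 5% CO2. Seeded at 5.0 × 10^3 cells/well overnight, then given 10 mM glutamate (final) plus compound from DMSO stock. MTS added 24 h after treatment, 2 h at 37°C, A490 read. Viability taken as % of untreated cells. PC50 from 12-point titrations; experiments repeated at least four times.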

For data set [14], the system named is HT-22. The data set is described as follows: Antioxidant activity in mouse HT22 cells assessed as upregulation of NQO1 protein expression 8 hrs by Western blotting analysis. It counts as functional, cell-based.
Data set [15] has as its system Mus musculus. Briefly: Toxicity in BALB/cByJ mouse assessed as weight loss at 50 mg/kg, ip daily for 3 weeks measured 2 hrs after final injection. The settings on record: in vivo. The arrangement: dose 50 mg/kg, route intraperitoneal. The class given is organism-based.
Data set [16] deals with Dynamin-1-like protein (Mus musculus) (UniProt Q8K1M6). The data set is described as follows: Inhibition of glutamate-induced decrease in DRP1 phosphorylation at serine 637 in mouse HT22 cells at 125 nM after 16 hrs by Western blotting analysis. The class given is cell-based. Particulars: HT-22. In short, it runs like this: as §3
Data set [17] has as its system HT-22. Briefly: Antioxidant activity in mouse HT22 cells assessed as upregulation of HO1 protein expression 8 hrs by Western blotting analysis. It counts as functional, cell-based.
The subject of data set [18] is HT-22. The data set is described as follows: Antioxidant activity in mouse HT22 cells assessed as upregulation of HO1 gene expression at 250 nM after 16 hrs by qRT-PCR analysis in the absence of glutamate. It counts as functional, cell-based. Put shortly: as §1
In data set [19] the test system is HT-22. The data set is described as follows: Antioxidant activity in mouse HT22 cells assessed as prevention of glutamate-induced intracellular accumulation of free radicals at 250 nM after 8 hrs by spectrofluorometric analysis. It counts as functional, cell-based. In short, it runs like this: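 HT22 cells were seeded at 5.0 × 10^3 per well and cultured overnight, then given 10 mM glutamate plus compound for 8 h. Rho123 was added at 5 μM final for 20 min, cells were washed twice with HBSS, and oxidized Rho123 fluorescence was read at 500 nm excitation and 536 nm emission.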

Data set [20] has as its system HT-22. Briefly: Neuroprotective activity in mouse HT22 cells assessed as reduction of glutamate-induced mitochondrial fragmentation at 250 nM after 8 hrs by Mitotracker DR staining-based fluorescence microscopic analysis. The class given is functional, cell-based. Put shortly: as §2
A short description of data set [21]: Therapeutic index, ratio of cytotoxic TC50 for mouse HT22 cells to neuroprotective PD50 for mouse HT22 cells. It counts as cell-based, HT-22. The settings on record: read-out: TI.
Data set [22] concerns HT-22. The data set is described as follows: Antioxidant activity in mouse HT22 cells assessed as reduction in glutamate-induced upregulation of NQO1 gene expression at 250 nM after 16 hrs by qRT-PCR analysis relative to glutamate-treated control. The class given is functional, cell-based. Put shortly:
as §1

Data set [23] concerns HT-22. Briefly: Ratio of VK2 IC50 to 2-((4-Chlorobenzyl)amino)naphthalene-1,4-dione IC50 for prevention from glutamate-induced oxidative cell death in mouse HT22 cells. It counts as functional.
The target in data set [24] is Dynamin-1-like protein (Mus musculus) (UniProt Q8K1M6). The data set is described as follows: Inhibition of glutamate-induced decrease in DRP1 phosphorylation at serine 637 in mouse HT22 cells at 500 nM after 16 hrs by Western blotting analysis. The class given is cell-based. Particulars: HT-22. Put shortly:
as §3

Data set [25] concerns the target T1, Serine/threonine-protein phosphatase PGAM5, mitochondrial (Mus musculus). The data set is described as follows: Inhibition of glutamate-induced increase in lower band of PGAM5 in mouse HT22 cells at 500 nM after 16 hrs by Western blotting analysis. It counts as cell-based. The settings on record: HT-22. In short, it runs like this:
as §3

The structures appear in SMILES notation. Calls of active or inactive are those of the source. No cut-off for these calls is given here.

Chain of Dynamin-1-like protein (Mus musculus) (Q8K1M6 whole entry): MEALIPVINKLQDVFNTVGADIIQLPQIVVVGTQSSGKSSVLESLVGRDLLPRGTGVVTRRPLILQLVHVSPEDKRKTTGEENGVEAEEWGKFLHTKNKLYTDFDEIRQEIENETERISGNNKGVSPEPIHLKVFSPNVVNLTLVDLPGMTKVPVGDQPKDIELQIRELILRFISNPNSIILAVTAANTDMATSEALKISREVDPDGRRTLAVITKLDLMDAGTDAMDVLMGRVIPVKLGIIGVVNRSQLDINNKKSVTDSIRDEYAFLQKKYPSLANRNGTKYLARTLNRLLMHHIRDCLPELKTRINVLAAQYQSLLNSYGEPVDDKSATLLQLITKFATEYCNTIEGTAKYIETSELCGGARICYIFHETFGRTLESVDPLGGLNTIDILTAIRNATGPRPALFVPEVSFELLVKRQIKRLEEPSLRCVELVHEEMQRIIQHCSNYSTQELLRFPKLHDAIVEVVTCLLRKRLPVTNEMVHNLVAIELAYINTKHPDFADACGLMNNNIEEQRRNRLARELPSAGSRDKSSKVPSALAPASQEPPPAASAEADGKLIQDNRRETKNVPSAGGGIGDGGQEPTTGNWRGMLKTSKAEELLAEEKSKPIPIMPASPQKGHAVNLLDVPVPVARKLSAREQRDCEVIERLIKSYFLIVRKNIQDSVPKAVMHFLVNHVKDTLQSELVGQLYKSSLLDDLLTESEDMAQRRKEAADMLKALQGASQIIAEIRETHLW

Take `Cc1c(C)c2c(c(C)c1O)CCC(C)(C(=O)O)O2` (stereo unspecified): the outcome in the data set with HT-22 [1] and in the data set with HT-22 [3] was inactive. In addition, in data set [2], the result was Active.

Regarding `O=C1C=C(NCc2cccc(Cl)c2)C(=O)c2ccccc21`, the result in the data set with HT-22 [1], with HT-22 [6], in the data set with HT-22 [7], in the data set with HT-22 [19] and with HT-22 [20] was Active. For the same compound, the Activity entry in the data set with Mus musculus [4], with Mus musculus [8], in the data set on Mus musculus [10] and with Mus musculus [15] was “Non-toxic” each time. Moreover, the outcome (in the data set with HT-22 [5]; in the data set on HT-22 [9]; in data set [2]; in the data set with HT-22 [14]; with HT-22 [17]; in the data set with HT-22 [18]) was inactive. Besides, the result in the data set with HT-22 [22] was inactive. Further, the CC50 at 24 h in data set [11] is above 100 µM. Besides, the inhibition result in data set [12] and in [16] was “Active” in each case. For the same compound, the PD50 in the data set on HT-22 [13] was found to be 31 nM. Moreover, in [21], the selectivity ratio was above 3230. In the data set with HT-22 [23], the “Ratio IC50” value was above 10.

`CC(C)=CCC/C(C)=C/CC/C(C)=C/CC/C(C)=C/CC1=C(C)C(=O)c2ccccc2C1=O` [MENATETRENONE]: the outcome in the data set on HT-22 [1], in the data set on HT-22 [6], in the data set on HT-22 [7], in the data set with HT-22 [19] and in the data set with HT-22 [20] was Active. Further, the outcome (in the data set on HT-22 [5]; in the data set with HT-22 [9]; in data set [2]; in the data set with HT-22 [14]; in the data set on HT-22 [17]; in the data set with HT-22 [18]) was inactive. For the same compound, in the data set on HT-22 [22], the outcome was inactive. The CC50 at 24 h in data set [11] is above 100 µM. In addition, the inhibition entry in [24] and in data set [25] was “Active” in each case. In addition, the PD50 with HT-22 [13] stood at 432 nM.
